Test: Mean plasma clotting time (APTT) was measured following a single colonic dose with heparin in rats
Assay type: functional, Rattus norvegicus
Summary of the method: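 Male Sprague-Dawley rats (300-350 g, fasted 12 h, groups of 5) were anesthetized with ketamine 44 mg/kg im and given one colonic dose (1 mL/kg) by catheter through the anus. Dosing was delivery agent 50 mg/kg plus heparin 25 mg/kg for single agents, or 50 mg/kg for mixtures, as a sonicated solution of apparent pH about 7. Citrated cardiac blood was taken at 0-1.5 h, and mean peak plasma APTT was reported.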

Row | SMILES | APTT [s]
1 | O=C(O)CCCCCNC(=O)c1ccccc1O | 24
2 | Cc1ccccc1C(=O)NCCCCCCCCCC(=O)O | 34
3 | COc1ccccc1C(=O)NCCCCCC(=O)O | 31
4 | O=C(O)CCCCCCCCCNC(=O)c1ccccc1O | 153
5 | O=C(O)CCCCCNC(=O)c1ccccc1 | 33
6 | Cc1ccccc1C(=O)NCCCC(=O)O | 24
7 | O=C(O)CCCCCCCNC(=O)c1ccccc1 | 21
8 | O=C(O)CCCCCCCCCCCNC(=O)c1ccccc1 | 24
9 | COc1ccccc1C(=O)NCCCCCCCC(=O)O | 27
10 | Cc1ccccc1C(=O)NCCCCCCCCCCCC(=O)O | 30
11 | O=C(O)CCCNC(=O)c1ccccc1 | 22
12 | COc1ccccc1C(=O)NCCCCCCCCCC(=O)O | 50
13 | O=C(O)CCCCCCCCCNC(=O)c1ccccc1F | 27
14 | O=C(O)CCCCCCCNC(=O)c1ccccc1O [SALCAPROZIC ACID] | 125
15 | O=C(O)CCCCCCCNC(=O)c1ccccc1F | 25
16 | O=C(O)CCCCCCCCCNC(=O)c1ccccc1 | 31
17 | O=C(O)CCCNC(=O)c1ccccc1F | 22
18 | O=C(O)CCCCCNC(=O)c1ccccc1F | 28
19 | Cc1ccccc1C(=O)NCCCCCCCC(=O)O | 23
20 | O=C(O)CCCNC(=O)c1ccccc1O | 31
21 | O=C(O)CCCCCCCCCCCNC(=O)c1ccccc1F | 33
22 | COc1ccccc1C(=O)NCCCCCCCCCCCC(=O)O | 54
23 | COc1ccccc1C(=O)NCCCC(=O)O | 26
24 | O=C(O)CCCCCCCCCCCNC(=O)c1ccccc1O | 86
25 | Cc1ccccc1C(=O)NCCCCCC(=O)O | 26

Source: ChEMBL document CHEMBL1133654, “Studies directed at the use of a parallel synthesis matrix to increase throughput in an in vivo assay” (2000)
